The entries come from a sample that favours hits as a whole.
PTEN del growth: growth suppression of PTEN-null HCT116, primary screen, cell-based, CellTiter-Glo | HCT116 PTEN-null viability, 60 h; hits give low values | viability, % at 10 µM | 1.2% of 140,000 active;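 active means viability at or below a set limit, 4 SD under the median of all tested compounds, cut at about 3.7% in these data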;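 further: PTEN knockout HCT116 line with beta catenin targeted HCT116 as companion control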
HCT116 bCat-KO: primary screen for growth suppressors in beta-catenin knockout HCT116 cells (colon tumor, human). HCT116 beta-catenin knockout viability, CellTiter-Glo, 60 h; hits give low values. viability, % at 10 µM. 1.5% of 140,000 active;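 active means viability at or under a set limit, the compound median less 4 SD, cut at about 6% in these data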;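 further: 0% = Hyamine 1622 control at 20 µM and 100% = untreated cell control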
Fibroblast inh: antiproliferative effect on LL 47 fibroblasts – human, LL 47 cells, CellTiter-Glo luminescence, primary screen; AID 719, 2007; viability, % at 10 µM; LL 47 human lung fibroblast viability, ATP luminescence; hits give low values; 1.1% of 85,000 active;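 active means viability at or below 50% in the single dose screen; inactive means viability above 50%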;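 further: compound exposure lasted 72 h before the ATP readout; 100% = median luminescence of untreated cell-only wells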
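Times – overnight cell rest, 72 h compound treatment at 37 °C · Test system – human lung fibroblast line LL 47, low passage · Amount – 1,150 cells in each well · Controls – cell-only wells, no compound · Doses – 0.1% DMSO in all compound wells · Measured by – CellTiter-Glo luminescence · Buffer or medium – IMEM plus 15% FBS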
H69AR growth 86K: proliferation blockers of H69AR lung cancer cells, primary screen, cell-based, human, 86K library | 6% of 85,000 active | viability, % at 10 µM | AID 598, 2007 | H69AR lung tumor viability, ATP luminescence, 72 h; hits give low values;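 active means viability at or below 40%; inactive means viability above 40%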;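 further: multidrug resistant small cell line overexpressing MRP-1 efflux transporter; 100% = mean luminescence of untreated control wells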
HUVEC inhibit: inhibitors of HUVEC proliferation, primary screen, cell-based, 384-well; CellTiter-Glo luminescence, 72 h; hits give low values; AID 648, 2007; 1.1% of 86,000 active; viability, % at 10 µM (by protocol);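 active means viability at or below 30%; inactive means viability above 30%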;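 further: 100% = median luminescence of DMSO-only cell control wells on each plate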
The depositor's hits bear a star; · = no result shown.

SMILES | PTEN del growth | HCT116 bCat-KO | Fibroblast inh | H69AR growth 86K | HUVEC inhibit
Cc1ccc2sc(NC(=O)CN3C(=O)CCC3=O)nc2c1C | 108 | 105 | 99 | 98 | 104
COc1ccc(C2Nc3ccc4ccccc4c3-c3c2c(=O)oc2ccccc32)cc1 (stereo not drawn) | 1.5* | 3.2* | · | · | ·
O=C(CCSc1nc(-c2ccc3c(c2)OCO3)cc(C(F)(F)F)n1)NCc1ccco1 | 58 | 87 | 100 | 33* | 96
Cc1cc2oc(=O)cc(CN3CCOCC3)c2cc1C | 88 | 86 | 97 | 79 | 96
Cc1ccc(NC(=O)c2ccc(N/N=C/c3cccc(O)c3)c([N+](=O)[O-])c2)cc1 | 1.9* | 2.9* | · | · | ·
Cc1c(N=C2SCC(=O)N2/N=C\c2ccc(Br)cc2)c(=O)n(-c2ccccc2)n1C | 87 | 85 | · | · | ·
Cc1ccc2nc(NC(=O)C3CCCN(S(=O)(=O)c4cccnc4)C3)sc2c1 (stereo not drawn) | 76 | 80 | 109 | 28* | 100
CCOc1cccc(-c2nnc3sc(-c4cccs4)nn23)c1 | 105 | 104 | 92 | 33* | 92
O=C(Nc1cccc(C(=O)N2CCOCC2)c1)c1cccnc1 | 98 | 101 | 104 | 94 | 87
Cc1ccsc1/C=N/NC(=O)Cc1cccn1C | 95 | 91 | · | · | ·
CCOc1c(OC)cccc1C1CC(=O)Nc2cc(OC)c(OC)cc21 (stereo not drawn) | 82 | 84 | · | · | ·
Nc1c(C(=O)NCc2ccco2)c2nc3ccccc3nc2n1CCc1ccccc1F | 72 | 77 | 95 | 27* | 79
CN(CC(=O)Nc1ccccc1C(=O)N1CCCC1)S(=O)(=O)c1ccc(Cl)cc1 | 88 | 84 | 105 | 96 | 104
CC(C)COc1ccc(CSCCNC(=S)Nc2ccccc2)cc1 | 40 | 36 | · | · | ·
C=CCOc1nc2c(c(=O)n(C)c(=O)n2C)n1Cc1ccc(Cl)cc1 | 72 | 66 | 96 | 75 | 96
O=C(c1ccco1)N1CCN(C(c2ccccc2Cl)c2nnnn2Cc2cccs2)CC1 (stereo not drawn) | 55 | 59 | 73 | 33* | 80
O=c1cc(CN2CCN(c3cccc(Cl)c3)CC2)c2cc(O)c(-c3ccccc3)cc2o1 | 101 | 96 | · | · | ·
Cn1c(C(=O)N2CCCC2)cc2c(=O)n(C)c3ccccc3c21 | 105 | 95 | 93 | 80 | 100
CCOc1ccc(C(=O)C(CCC(CN(C)C)C(=O)c2ccc(OCC)cc2)CN(C)C)cc1 (stereo not drawn) | 1.3* | 1.1* | · | · | ·
CC(C)(C)C1CCc2c(sc(NC(=O)CSc3ncn[nH]3)c2C#N)C1 (stereo not drawn) | 17 | 18 | 67 | 45 | 42
CC1CCCCC1n1c(=S)[nH]c2ccccc2c1=O (stereo not drawn) | 87 | 82 | 82 | 18* | 82
OC1CN=C2CCCc3c2n(c2ccc(Cl)cc32)C1 (stereo not drawn) | 71 | 71 | 100 | 84 | 106
O=[N+]([O-])c1ccc(-n2nnnc2-c2ccccc2)c([N+](=O)[O-])c1 | 0.6* | 0.6* | · | · | ·
CCCC(=O)Nc1nc2ccc(NC(=O)c3ccc(Br)o3)cc2s1 | 73 | 72 | 91 | 90 | 59
CCOC(=O)c1cc2sccc2n1CC(=O)Nc1ccc2c(c1)OCCO2 | 81 | 93 | 92 | 38* | 94
SMILES | PTEN del growth | HCT116 bCat-KO | Fibroblast inh | H69AR growth 86K | HUVEC inhibit
S=c1[nH]ccn1-c1cccc(Cl)c1 | 94 | 92 | · | · | ·
CCOC(=O)N1C=CC=C[C@@H]2[C@@H](N3C(=O)c4ccccc4C3=O)C(=O)N21 | 100 | 101 | · | · | ·
Cc1cccc(CC(=O)Nc2cc(C)c3c(=O)oc4ccccc4c3n2)c1 | 87 | 85 | 87 | 12* | 62
CCOC(=O)N1CCC(NC(=O)c2cc3c(-c4cccc(OC)c4)nn(C)c3s2)CC1 | 75 | 82 | 93 | 10* | 75
CCCC(=O)N1CCN(c2ccc(NC(=O)c3cc4ccccc4o3)cc2Cl)CC1 | 96 | 105 | 16* | 13* | 2.1*
Cc1ccc2cc(C3C(C#N)=C(N)Oc4c3ccc3cccnc43)c(=O)[nH]c2c1 (stereo not drawn) | 93 | 82 | 51 | 37* | 80
O=C(Nc1ccc(Cl)c(S(=O)(=O)N2CCOCC2)c1)c1ccccc1-c1ccc(C(F)(F)F)cc1 | 39 | 49 | · | · | ·
Cc1nn2c(N3CCN(C(=O)c4ccco4)CC3)cc(C(C)(C)C)nc2c1-c1ccccc1 | 7 | 3.8* | 87 | 100 | 73
CN(C)C(=O)C(CCN1CCC(O)(c2ccc(Cl)cc2)CC1)(c1ccccc1)c1ccccc1 | 15 | 16 | · | · | ·
Cc1ccc2nc(N/N=C\c3ccc([N+](=O)[O-])o3)nc(-c3ccccc3)c2c1 | 3.0* | 2.1* | 90 | 13* | 51
COc1cccc2cc(C(=O)NCc3ccco3)c(=O)oc12 | 98 | 91 | · | · | ·
COC(=O)c1cc(NC(=O)c2c(Cl)nc3sccn23)cc(C(=O)OC)c1 | 63 | 57 | 6.7* | 36* | 68
C[C@@H](NC(=O)c1coc(=O)c(Br)c1)c1ccccc1 | 81 | 86 | 54 | 3.7* | 83
O=C(CC1(O)C(=O)N(Cc2ccccc2Cl)c2ccccc21)c1ccco1 (stereo not drawn) | 11 | 12 | 96 | 15* | 68
COCc1cc(=O)[nH]c(Sc2c(-c3ccccc3)c3ccc(Cl)cc3[nH]c2=O)n1 | 102 | 100 | · | · | ·
CC(C)(C)c1ccc(C(=O)NC(=S)Nn2cnnc2)cc1 | 99 | 98 | · | · | ·
O=C1OC(Nc2ccc3c(c2)OCO3)c2ccccc21 (stereo not drawn) | 14 | 16 | 49* | 16* | 56
C/C(CC(=O)Nc1ccc(OCc2ccccc2)cc1)=N\NC(=O)C(=O)Nc1ccc(C)c(Cl)c1 | 28 | 45 | · | · | ·
COc1cc(C(=O)Nc2cccc(-c3nc4cc(C)ccc4o3)c2)cc(OC)c1OC | 73 | 76 | 94 | 28* | 57
CC1CN(c2ncnc3c2oc2ccccc23)CC(C)O1 (stereo not drawn) | 90 | 94 | 97 | 73 | 93
COc1ccc(C(CC(=O)NCc2ccco2)c2ccc(F)cc2)cc1 (stereo not drawn) | 83 | 86 | 91 | 97 | 92
Cc1cc(NCCCO)n2c(nc3ccccc32)c1C#N | 98 | 104 | · | · | ·
Cc1ccc(NC(=O)N2N=C(c3ccc(F)cc3)CC2c2ccc(F)cc2)cc1 (stereo not drawn) | 69 | 82 | · | · | ·
Cc1[nH]c2ccccc2c1CCNC(=O)c1ccc2c(c1[N+](=O)[O-])C(=O)c1ccccc1C2=O | 11 | 2.3* | · | · | ·
COc1cc2c(cc1NC(=O)CSc1nnc(Cc3cccs3)n1C)oc1ccccc12 | 95 | 87 | 94 | 3.9* | 58
CCN(CCNC(=O)C1CCN(Cc2nc(-c3cccc(Cl)c3)oc2C)CC1)c1ccccc1 | 1.5* | 1.3* | 43* | 3.0* | 5.4*
CC(C)OC(=O)CN1CCN(C2c3ccccc3-c3ccccc32)CC1 | 104 | 102 | 93 | 82 | 110

Bioassay records from PubChem BioAssay.
